Hits are enriched below; roughly 0.96% of the tested compounds scored in any of these assays.
AGP1 TOR yeast = alters AGP1-GFP fluorescence in TOR pathway yeast screen; S. cerevisiae AGP1-GFP multiplex flow cytometry, 3 h; GFP as percent of DMSO wells; GFP response vs DMSO, % at 10 µM; hit rate 0.02% among 320,000;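 active = GFP response relative to DMSO above a set limit, near screen average plus 3 SD, cut at about 150% in these data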;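 also: median GFP channel fluorescence of the gated AGP1 strain per well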
CIT2 TOR yeast = yeast TOR pathway CIT2-GFP modulation; S. cerevisiae CIT2-GFP strain, flow cytometry, 3 h; 100 means same as DMSO wells; GFP response vs DMSO, % at 10 µM; hit rate 0.065% among 320,000; AID 2029;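 active = GFP response relative to DMSO above a set limit, near the screen mean plus 3 SD, cut at about 150% in these data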;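 also: ratio of well median GFP fluorescence to mean of DMSO wells on the plate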
T cell modulator = T cell immune modulation candidate. 2C CD8+ T cell-vesicle binding, flow cytometry; stronger effect = lower value. response (vesicle binding), % at 7 µM. hit rate 0.068% among 330,000. AID 2052;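 active = response, share of CD8 T cells binding vesicles, and their 90th percentile fluorescence all below set limits, cut at about 80% in these data, passing the limit was not always enough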;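 also: values below 100% mean blocked vesicle binding to the CD8+ T cells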
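Incubation: binding step 1.5 h, 37 °C, antibody labelling 20 min, ice; system: murine 2C transgenic CD8+ T lymphocytes; technique: cytometric PE anti-B7-1 and Alexa647 anti-CD8 signals after 1% paraformaldehyde fixation; also added: QL9-charged Drosophila Ld/ICAM-1/B7-1 vesicles; control set: naked versus QL9-loaded vesicles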
RPL19A TOR yeast = yeast TOR pathway RPL19A-GFP modulation. S. cerevisiae RPL19A-GFP strain, flow cytometry, 3 h; stronger effect = lower value. percent response vs DMSO, % at 10 µM. hit rate 0.3% among 330,000. AID 2025;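 active = percent response vs DMSO below 50%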;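 also: median channel GFP fluorescence of the barcoded RPL19A-GFP strain; ratio of sample median GFP to plate DMSO average so 100% = DMSO; lower means less RPL19A-GFP as with rapamycin TOR inhibition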
MEP2 TOR yeast = alters MEP2-GFP fluorescence in TOR pathway yeast screen. S. cerevisiae MEP2-GFP strain, flow cytometry GFP, 3 h; 100% = DMSO control level. GFP response vs DMSO, % at 10 µM. hit rate 0.51% among 330,000. AID 2016;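 active = GFP response versus DMSO above a set limit, roughly screen mean plus 3 SD, cut at about 180% in these data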;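 also: median GFP fluorescence of the barcode-gated MEP2-GFP cells per well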
LAP4-GFP MLPCN = modulators of TOR pathway LAP4-GFP in S. cerevisiae. S. cerevisiae LAP4-GFP multiplex, flow cytometry GFP, 3 h; median GFP as percent of DMSO wells. GFP response vs DMSO, % at 10 µM. hit rate 0.34% among 320,000. AID 2023;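 active = GFP response vs DMSO above a set limit, about the screen mean plus 3 SD, cut at about 150% in these data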
LAP4 cherry2 = second confirmation of modulators of TOR reporter LAP4-GFP in yeast. shares compounds with LAP4-GFP MLPCN. S. cerevisiae LAP4-GFP strain, flow cytometry GFP, 3 h. GFP response vs DMSO, % at 10 µM. hit rate 20% among 590. AID 2621;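 active = GFP signal as percent of the solvent control above about 150%, meaning raised reporter expression, limit read from the data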;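 also: ratio of well median GFP fluorescence to plate DMSO mean so 100% = DMSO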
MEP2 cherry2 = second confirmation of modulators of TOR reporter MEP2-GFP in yeast; shares compounds with LAP4-GFP MLPCN; S. cerevisiae MEP2-GFP strain, flow cytometry GFP, 3 h; GFP response vs DMSO, % at 10 µM; hit rate 10% among 590; AID 2622;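 active = GFP signal above 150% of the solvent control wells, that is a rise of more than half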;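 also: median channel GFP fluorescence of all gated yeast cells per well; ratio of median GFP to plate DMSO average so 100% = DMSO level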
RPL19A GFP CP2 = yeast RPL19A-GFP TOR reporter modulation, second cherry pick; shares compounds with LAP4-GFP MLPCN; S. cerevisiae RPL19A-GFP strain, flow cytometry GFP, 3 h; stronger effect = lower value; 100% means same as DMSO wells; GFP response vs DMSO, % at 10 µM; hit rate 3% among 590; AID 2623;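 active = under 65% GFP response relative to DMSO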;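 also: median GFP channel fluorescence per well over the all cells gate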
CIT2 GFP CP2 = reconfirmed modulator of CIT2-GFP TOR reporter in yeast | shares compounds with LAP4-GFP MLPCN | S. cerevisiae CIT2-GFP strain, flow cytometry GFP, 3 h; DMSO control wells read 100% | GFP response vs DMSO, % at 10 µM | hit rate 8% among 590 | AID 2624;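 active = GFP response vs DMSO above about 150%, limit read from the data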;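 also: median green fluorescence per well over all gated yeast cells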
AGP1-GFP pick2 = reconfirmed modulator of AGP1-GFP TOR reporter in yeast; shares compounds with LAP4-GFP MLPCN; S. cerevisiae AGP1-GFP strain, flow cytometry GFP, 3 h; percent response vs DMSO, % at 10 µM; 590 tested, under 10 active;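 active = over 150 percent of DMSO response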;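 also: median GFP channel fluorescence over all cells without mother daughter split; sample median GFP divided by mean DMSO control so 100% equals DMSO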
s288c autofluor = counter-screen for compound autofluorescence in yeast s288c cells; shares compounds with LAP4-GFP MLPCN; S. cerevisiae s288c, 520 nm autofluorescence, flow cytometry, 3 h; stronger effect = higher value; zero means same as solvent-only cells; fluorescence change (kMESF span) at 33 µM; 610 tested, under 10 active;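 active = fluorescence span over the dose series, or activity score, above about 33, limit read from the data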
s288c autofl DR = yeast s288c autofluorescence artifact in dose response; shares compounds with LAP4-GFP MLPCN; S. cerevisiae s288c parental, compound autofluorescence, flow cytometry, 3 h; fluorescence change (span) at 33 µM; 110 tested, under 10 active;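 active = fluorescence change span, or the activity score built from it, above 25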
TORC1 bypass = stops wildtype yeast growth while TORC1 bypass cells still grow. AID 504456. S. cerevisiae BY4741 spot growth rating, 48-72 h; stronger effect = lower value. shares compounds with LAP4-GFP MLPCN. 120 tested, under 10 active. growth rating (0-3) at 30 µM;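 active = growth rating at most 1 for wild type yeast while the TORC1 bypass strain still grows fully, rated 3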
The depositor's hits bear a star; i = inactive; ? = inconclusive; . = not tested or not shown; + = active, no number.

SMILES	AGP1 TOR yeast	CIT2 TOR yeast	T cell modulator	RPL19A TOR yeast	MEP2 TOR yeast	LAP4-GFP MLPCN	LAP4 cherry2	MEP2 cherry2	RPL19A GFP CP2	CIT2 GFP CP2	AGP1-GFP pick2	s288c autofluor	others
COc1cc(OC)c2c3c(c(C4CCCCC4)nc2c1)CCC3	88.2	88.8	374.3	98.2	97.3	104.5	.	.	.	.	.	.
O=C(O)c1ccc(-c2nc(-c3ccccc3)c(-c3cccs3)[nH]2)cc1	104.6	111.9	328.2	110.4	104.6	105.0	.	.	.	.	.	.
COc1ccc(C2=NN(C(=O)c3ccccc3)C(c3ccc(OC)c(OC)c3)C2)c(OC(C)=O)c1 (configuration not stated)	83.0	113.2	290.3	95.4	+	101.1	102.2	104.8	100.0	104.3	98.8	.
CCOc1cc(/C=N/NC(N)=O)ccc1OCC(=O)Nc1ccc(C)c(C)c1	105.7	98.9	216.8	96.9	99.6	105.9	.	.	.	.	.	.
COc1ccccc1C(=O)Nc1ccc(Br)cc1C	106.6	83.4	306.2	81.5	102.0	187.8*	103.8	104.8	98.3	96.1	95.8	.
CC(CNC(=O)CCc1ccccc1)NC(=O)CCc1ccccc1 (configuration not stated)	102.4	99.5	615.7	98.3	97.8	104.8	.	.	.	.	.	.
CC(=O)N1CCc2cc(S(=O)(=O)CCC(=O)NCc3ccc(F)cc3)ccc21	17.4	101.2	358.2	58.6	122.0	84.8	106.2	104.8	97.8	97.3	101.7	.
CCOc1ccccc1N(C)C(=O)c1cn(C)c(=O)c2ccccc12	94.2	92.0	581.7	95.6	102.4	100.3	.	.	.	.	.	.
CC(Oc1ccc(Cl)cc1)C(=O)NNC(=S)NC(=O)c1ccco1 (configuration not stated)	101.5	111.6	273.0	87.8	101.2	242.0*	.	.	.	.	.	0.91	s288c autofl DR=0.52;TORC1 bypass=3
C/C(=N\NC(=O)c1ccc(C(C)(C)C)cc1)c1ccccn1	.	.	.	.	.	.	.	.	.	.	.	.	s288c autofl DR=0.52;TORC1 bypass=3
CCCc1cc(NCc2ccccn2)n2nc(C)c(-c3ccccc3)c2n1	70.4	66.9	579.5	90.3	98.7	157.6*	.	.	.	.	.	2.02
C=CCn1c(SCC(=O)Nc2ccc(Br)cc2)nc(O)c(CC)c1=O	78.2	86.9	84.4	82.3	76.3	84.5	.	.	.	.	.	.
Cc1cccc(Nc2nc(N)c([N+](=O)[O-])c(NCc3ccco3)n2)c1	88.7	98.1	613.2	99.1	100.2	101.4	.	.	.	.	.	.
COc1ccc(C2C3=C(CC(C)(C)CC3=O)N(CC(=O)O)C3=C2C(=O)CC(C)(C)C3)cc1OC	105.2	110.7	246.9	96.4	100.9	94.5	.	.	.	.	.	.
Oc1c(CN2CCCCC2)cc(Br)c2cccnc12	106.7	112.1	369.1	91.1	119.1	226.6*	.	.	.	.	.	1.11
O=C(Nc1nnc(-c2ccc3c(c2)CCCC3)o1)c1ccc(Cl)cc1Cl	34.7	52.7	430.6	55.7	109.0	83.5	153.3*	211.3*	104.9	161.3*	93.7	0.41
O=C(Cn1cnc2c(nnn2Cc2ccc(F)cc2)c1=O)Nc1ccccc1	99.5	100.3	354.5	98.0	94.6	98.5	.	.	.	.	.	.
Cc1ccc(C)c(OCC(=O)Nc2ccc(S(=O)(=O)Nc3ncccn3)cc2)c1	?	?	153.1	?	?	?	.	.	.	.	.	.
CCOC(=O)N1C(=O)[C@](CC)(c2ccccc2)N1C(=O)OCC	90.9	98.7	233.9	90.9	94.4	108.0	.	.	.	.	.	.
CCCC12CN3CCN(CC(C3)/C1=N\NC(=O)c1ccc(C(C)(C)C)cc1)C2	91.4	88.7	188.8	103.8	106.6	90.9	.	.	.	.	.	.
CN(Cc1cnc2nc(N)nc(N)c2n1)c1ccc(C(=O)N[C@@H](CCC(=O)O)C(=O)O)cc1	97.0	57.9	388.0	84.3	90.0	233.0*	272.6*	127.5	93.3	93.2	127.2	0.51
CC(OC(=O)c1ccco1)C(=O)Nc1nc(-c2ccccc2)cs1 (configuration not stated)	100.7	64.1	323.1	77.9	93.9	176.9*	120.2	94.3	98.2	102.9	98.8	0
COc1ccc(NC(=O)CN2CCC(C(=O)c3ccc(F)cc3)CC2)c(OC)c1	105.0	104.6	434.7	105.8	102.9	101.7	.	.	.	.	.	.
NS(=O)(=O)c1cc2c(cc1Cl)NC(Cc1ccccc1)NS2(=O)=O (configuration not stated)	93.3	131.1	149.9	103.4	157.4	117.8	.	.	.	.	.	.
CNc1ccc(C(=O)OCC(=O)NCc2ccc3c(c2)OCO3)cc1[N+](=O)[O-]	99.7	94.2	441.5	97.0	95.7	96.9	.	.	.	.	.	.
COc1ccccc1CNC(=O)COC(=O)CSc1ccc(F)cc1	116.2	108.7	792.4	109.0	108.5	111.3	.	.	.	.	.	.
O=C(NNC(=S)NC(=O)c1ccco1)c1ccc(F)cc1	120.0	103.4	49.6*	98.5	116.3	217.6*	.	.	.	.	.	1.5
CC(=O)n1cc(Nc2ccc([N+](=O)[O-])cc2)c2ccccc21	94.0	100.0	328.0	104.6	98.9	114.7	.	.	.	.	.	.
Cc1ccc(S(=O)(=O)/C(C#N)=C/c2c(Oc3ccc(Cl)cc3)nc3c(C)cccn3c2=O)cc1	21.4	103.8	391.2	52.2	383.6*	80.7	102.2	101.3	100.6	94.6	99.7	.
